For assay [1], the system named is Plasmodium yoelii. Briefly: Effective dose after oral administration against Plasmodium yoelii sspNS for 50%inhibition in presence of DMSO. Format: functional.
The subject of assay [2] is Plasmodium berghei. In words: (§1) Effective dose ED90 against Plasmodium berghei N in mice (Mus musculus) malaria model after peroral administration. Format: functional. As to conditions: po.
For assay [3], the system named is Plasmodium berghei. In words: Effective dose ED90 against Plasmodium berghei N in mice (Mus musculus) malaria model after subcutaneous administration. To be noted: Plasmodium berghei, sc; read-out: ED90. Format: functional.
Assay [4] relates to Plasmodium berghei. Briefly: Effective dose ED50 against Plasmodium berghei N in mice (Mus musculus) malaria model after subcutaneous administration. Format: functional.
Assay [5] concerns Plasmodium falciparum. Briefly: Inhibitory activity against Plasmodium falciparum D6. Format: functional, organism-based. The method, boiled down:
(§2)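 Parasitized human red blood cells were used in short-term microtitre cultures. Compounds were dissolved in DMSO and diluted 400-fold in culture medium with plasma, giving a starting concentration of at least 12 500 ng/mL. Activity was measured as inhibition of parasite uptake of a radiolabelled nucleic acid precursor.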

In assay [6] the test system is Plasmodium falciparum. In words: Inhibitory activity against Plasmodium falciparum K1. Format: functional, organism-based.
Assay [7] relates to Plasmodium falciparum. Briefly: Inhibitory activity against Plasmodium falciparum W2. Format: functional, organism-based. The method, boiled down:
as §2

Assay [8] relates to Plasmodium yoelii. In words: Effective subcutaneous dose ED50 in SSV against Plasmodium yoelii sspNS. Format: functional. To be noted: sc.
For assay [9], the system named is Plasmodium yoelii. Briefly: Effective subcutaneous dose ED90 in SSV against Plasmodium yoelii sspNS. Format: functional. As to conditions: sc.
For assay [10], the system named is Plasmodium yoelii. In words: Effective dose after oral administration against Plasmodium yoelii sspNS for 90%inhibition in presence of DMSO. Format: functional.
Assay [11] relates to Plasmodium berghei. In words: Antimalarial activity against Plasmodium berghei infected mice (Mus musculus) at 32 mg/kg/day subcutaneous dose. Format: functional. In outline: (§3)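 CD-1 mice (16-18 g), quarantined 2 weeks, then infected with P. berghei (Thompson test). Treatment was given on days 3-5 postinfection. Subcutaneous dosing was a single injection; oral dosing was by gavage of a peanut-oil suspension. Groups of 5 mice were used. Survival was scored out of 5 and parasitemia was followed up to 60 days postinfection.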

Assay [12] has as its system Plasmodium berghei. In words: Antimalarial activity in Plasmodium berghei infected mice (Mus musculus) after 128 mg/kg/day subcutaneous dose. Format: functional. The method, boiled down: as §3
The subject of assay [13] is Plasmodium berghei. Briefly: Antimalarial activity in Plasmodium berghei infected mice (Mus musculus) at 32 mg/kg/day subcutaneous dose. Format: functional. In outline: as §3
Assay [14] concerns Plasmodium yoelii. Briefly: Effective subcutaneous dose ED90 against Plasmodium yoelii sspNS. Format: functional.
For assay [15], the system named is Plasmodium berghei. Briefly: Antimalarial activity in Plasmodium berghei infected mice (Mus musculus) at 128 mg/kg/day peroral dose. Format: functional. To be noted: route oral. In outline: as §3
The test system of assay [16] is Plasmodium berghei. In words: Effective dose ED50 against Plasmodium berghei N in mice (Mus musculus) malaria model after peroral administration. Format: functional.
For assay [17], the system named is Plasmodium falciparum. Briefly: Inhibitory activity against Plasmodium falciparum NF54. Format: functional, organism-based.
Assay [18] deals with Plasmodium yoelii. Briefly: Percent suppression of Plasmodium […] NS infection in mice (Mus musculus) malaria model after 10 mg/kg peroral dose. As to conditions: route oral. Format: functional.
The subject of assay [19] is Plasmodium berghei. In words: Percent suppression of Plasmodium berghei N infection in mice (Mus musculus) malaria model after peroral dose. Format: functional.
Assay [20] relates to Plasmodium yoelii. In words: Effective dose against Plasmodium yoelii NS after 10 mg/kg peroral dose in mice (Mus musculus) malaria model; Not active. Format: functional, organism-based. Further details: dose 10 mg/kg.
The subject of assay [21] is Plasmodium berghei. Briefly: Effective dose against Plasmodium berghei N in mice (Mus musculus) malaria model after peroral administration. Format: functional. To be noted: po.
Assay [22] has as its system Plasmodium berghei. Briefly: Effective dose Plasmodium berghei N in mice (Mus musculus) malaria model after subcutaneous administration. Format: functional. To be noted: sc. In outline:
(§4)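 Peters' 4-day test: two batches of five male random-bred Swiss albino mice (18-22 g) were inoculated i.v. with 2 × 10⁶ P. berghei N-parasitized RBC. Drug was given once daily for four consecutive days. Compounds were dissolved in DMSO, then diluted in water for subcutaneous or oral dosing. Parasitemia was read the day after the last treatment.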

Assay [23] concerns Plasmodium berghei. In words: Effective dose ED50 against Plasmodium berghei N and Plasmodium species infected mice (Mus musculus) after peroral dose. Format: functional. To be noted: po. In outline:
as §4

Assay [24] concerns Plasmodium berghei. Described as §1. Format: functional. As to conditions: po. The method, boiled down:
as §4
The source holds these as a separate data set.

The test system of assay [25] is Plasmodium berghei. Briefly: Effective dose against Plasmodium berghei N in mice (Mus musculus) malaria model after subcutaneous administration. Format: functional. To be noted: sc. In outline:
as §4

The test system of assay [26] is Plasmodium yoelii. Briefly: Effective subcutaneous dose ED50 against Plasmodium yoelii sspNS. Format: functional. As to conditions: sc.
Assay [27] concerns Plasmodium yoelii. Briefly: Effective dose ED90 against Plasmodium yoelii sspNS on subcutaneous dose. Format: functional. To be noted: sc.
For assay [28], the system named is Plasmodium berghei. Briefly: Antimalarial activity in Plasmodium berghei infected mice (Mus musculus) at 8 mg/kg/day peroral dose. Format: functional. As to conditions: route oral. In outline:
as §3

In assay [29] the test system is Plasmodium berghei. In words: Antimalarial activity in Plasmodium berghei infected mice (Mus musculus) at 8 mg/kg/day subcutaneous dose. Format: functional. The method, boiled down:
as §3

Assay [30] has as its system Plasmodium berghei. In words: Antimalarial activity in Plasmodium berghei infected mice (Mus musculus) at 32 mg/kg/day peroral dose. Format: functional. As to conditions: route oral. In outline: as §3
For assay [31], the system named is Plasmodium berghei. In words: Effective dose ED90 against Plasmodium berghei N in mice (Mus musculus) malaria model after oral administration. Format: functional.
Assay [32] concerns Plasmodium yoelii. Briefly: Effective subcutaneous dose ED90 against Plasmodium yoelii NS. Format: functional.
The mark [33] stands for this setting: Plasmodium berghei, sc, read-out: ED50.
Setting [34] is: Plasmodium berghei, po, read-out: ED50.

In brackets after ≈: the same amount, converted by molar mass. Several values for one entry are separate records, joined by “and”; a condition that tells them apart may be missing. Identical values can stand only once. Activity calls are given as the source filed them. No cut-off for these calls is given here.

The ED50 is the dose at which the effect has come halfway, by size or by number of responders. The IC50 is the concentration needed to halve the response being measured. A higher IC50 goes with weaker potency. Take `C[C@@H]1CC[C@H]2[C@@H](CCCc3cc(F)cc(F)c3)CO[C@@H]3OC4(C)CC[C@@H]1[C@]32OO4` (single isomer, unassigned): the ED50 was 2.3 mg/kg with Plasmodium yoelii [1], 1.3 mg/kg in the assay on Plasmodium berghei [4] (setting [33]) and 2.2 mg/kg in the assay with Plasmodium yoelii [8]. Also, the ED90 in the assay on Plasmodium berghei [2] amounted to 5.7 mg/kg; in the assay with Plasmodium berghei [3], 2 mg/kg; in the assay on Plasmodium yoelii [9], 6.5 mg/kg; in the assay on Plasmodium yoelii [10], 7.5 mg/kg. Further, the IC50 in the assay with Plasmodium falciparum [5] worked out at 0.82 ng/mL (≈ 0.00201 µM); in the assay on Plasmodium falciparum [6], 3.2 ng/mL (≈ 0.00783 µM); in the assay with Plasmodium falciparum [7], 6.5 ng/mL (≈ 0.0159 µM).

On to `C[C@@H]1CC[C@H]2[C@@H](CCCc3ccc(Cl)cc3)CO[C@@H]3OC4(C)CC[C@@H]1[C@]32OO4` (single isomer, unassigned), for which the Survival dose in the assay on Plasmodium berghei [11] is reported as 5. Further, the IC50 was 1.9 ng/mL (≈ 0.00467 µM) in the assay on Plasmodium falciparum [5] and 2.6 ng/mL (≈ 0.00639 µM) in the assay on Plasmodium falciparum [7]. In addition, the Activity in the assay on Plasmodium berghei [12], with Plasmodium berghei [13] and with Plasmodium berghei [15] was 5 throughout. In the assay with Plasmodium yoelii [14], the ED90 came out at 1.

Turning to `C=C[C@H]1CN2CC[C@H]1C[C@H]2[C@H](O)c1ccnc2ccc(OC)cc12` [QUININE], the ED50 with Plasmodium berghei [16] (setting [34]) was 71 mg/kg; with Plasmodium berghei [4] (setting [33]), 83 mg/kg. Further, the ED90 is 118 mg/kg in the assay with Plasmodium berghei [2] and 1050 mg/kg with Plasmodium berghei [3]. In addition, the values for the IC50 in the assay with Plasmodium falciparum [5], with Plasmodium falciparum [17] and in the assay on Plasmodium falciparum [7] were 160 ng/mL (≈ 0.492 µM), 9.08 ng/mL (≈ 0.028 µM) and 150 ng/mL (≈ 0.462 µM), respectively.

As to `C[C@@H]1CC[C@H]2[C@@H](CCCC(F)(F)F)CO[C@@H]3OC4(C)CC[C@@H]1[C@]32OO4` (single isomer, unassigned), the Activity amounted to 0.3% in the assay on Plasmodium yoelii [18] and 6.5% in the assay with Plasmodium berghei [19]. Also, the IC50 in the assay on Plasmodium falciparum [5] was 12.5 ng/mL (≈ 0.0342 µM); in the assay on Plasmodium falciparum [7], 8.87 ng/mL (≈ 0.0243 µM). Moreover, the NA result in the assay with Plasmodium yoelii [20] was “inactive”. The molecule also yielded an ED50 in the assay on Plasmodium berghei [21] of over 10 mg/kg. In addition, the ED90 in the assay with Plasmodium berghei [21] is over 10 mg/kg.

`C[C@H]1[C@H](OC(=O)CCC(=O)[O-])O[C@@H]2O[C@@]3(C)CC[C@H]4[C@H](C)CC[C@@H]1[C@@]24OO3.[Na+]` [SODIUM ARESUNATE]: the ED50 is 1.6 mg/kg in the assay on Plasmodium berghei [16]; 2.4 mg/kg in the assay with Plasmodium berghei [16] (setting [34]); over 10 mg/kg in the assay with Plasmodium berghei [22]; 0.8 mg/kg and 1.8 mg/kg in the assay with Plasmodium berghei [4]. Further, the ED90 in the assay with Plasmodium berghei [23], with Plasmodium berghei [24] and in the assay with Plasmodium berghei [25] was over 10 mg/kg in each case.

As for `C[C@@H]1CC[C@H]2[C@@H](CCCc3cccc(C(F)(F)F)c3)CO[C@@H]3OC4(C)CC[C@@H]1[C@]32OO4` (single isomer, unassigned), the ED50 in the assay on Plasmodium berghei [16] (setting [34]) is 1.25 mg/kg; in the assay with Plasmodium berghei [4] (setting [33]) it was 0.4 mg/kg; with Plasmodium yoelii [26], 0.6 mg/kg. In addition, the ED90 in the assay on Plasmodium berghei [2] stood at 4.4 mg/kg; in the assay with Plasmodium berghei [3] it was 0.75 mg/kg; with Plasmodium yoelii [27], 1 mg/kg. Also, the IC50 was determined as 8.48 ng/mL (≈ 0.0193 µM) in the assay with Plasmodium falciparum [5], 12 ng/mL (≈ 0.0272 µM) in the assay on Plasmodium falciparum [6], 35.6 ng/mL (≈ 0.0808 µM) with Plasmodium falciparum [17] and 30.3 ng/mL (≈ 0.0688 µM) in the assay on Plasmodium falciparum [7].

Consider `C[C@@H]1CC[C@H]2[C@@H](CCCc3ccc(F)cc3)CO[C@@H]3OC4(C)CC[C@@H]1[C@]32OO4` (single isomer, unassigned), for which the Activity in the assay on Plasmodium berghei [28] was determined as 1; with Plasmodium berghei [12] it was 5; with Plasmodium berghei [13], 5; in the assay with Plasmodium berghei [29], 0; with Plasmodium berghei [15] it was 5; in the assay with Plasmodium berghei [30] it was 5.

For `C[C@@H]1CC[C@H]2[C@@H](CCCc3ccccc3)CO[C@@H]3OC4(C)CC[C@@H]1[C@]32OO4` (single isomer, unassigned), the ED90 in the assay with Plasmodium berghei [31] is listed as 3.4; with Plasmodium berghei [4], 1; in the assay with Plasmodium yoelii [32], 0.9. Besides, in the assay with Plasmodium falciparum [5], half-maximal inhibition (IC50) required 0.9 ng/mL (≈ 0.00242 µM). The Activity in the assay with Plasmodium berghei [28] came out at 0; in the assay on Plasmodium berghei [12], 5; with Plasmodium berghei [13] it was 5; in the assay on Plasmodium berghei [29], 0; in the assay on Plasmodium berghei [15], 5; with Plasmodium berghei [30] it was 4.

For the molecule `C[C@@H]1CC[C@H]2[C@@H](CCCc3ccc(Cl)c(Cl)c3)CO[C@@H]3OC4(C)CC[C@@H]1[C@]32OO4` (single isomer, unassigned), the Activity in the assay with Plasmodium berghei [28] was determined as 0; in the assay on Plasmodium berghei [12], 5; in the assay on Plasmodium berghei [13], 5; with Plasmodium berghei [29], 0; in the assay with Plasmodium berghei [15], 5; with Plasmodium berghei [30] it was 5.

The values above are taken from ChEMBL document CHEMBL1135746, “Structure-activity relationships of the antimalarial agent artemisinin. 7. Direct modification of (+)-artemisinin and in vivo antimalarial screening of new, potential preclinical antimalarial candidates” (J Med Chem, 2002).
